Rin1 Abl inh = blocks binding of human Rin1 to Abl | P00519+Q13671 | actives 0.4% (n = 360,000) | inhibition, % at 7.35 µM | AID 588664 | TR-FRET Rin1/Abl binding, biochemical; in the data active means inhibition above about 5%, passing the limit was not always enough
UHRF1 binding = blocks human UHRF1 binding to methylated DNA. Q96T88. UHRF1 binding to methylated oligo, TR-FRET. inhibition, % at 4.4 µM. actives 0.75% (n = 370,000). AID 687016;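 further: UHRF1 SRA domain binding a hemimethylated CpG hairpin DNA probe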
TDP2 absorb = TDP2 (human) inhibition, absorbance primary screen | inhibition, % at 12.8 µM | AID 720702 | recombinant TDP2, T5PNP hydrolysis, p-nitrophenol absorbance 415 nm | actives 0.34% (n = 370,000) | O95551;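 active means inhibition above the mean of all tested compounds plus 3 SD, set per campaign, cut at about 25% in these data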
Target sequence (O95551 whole entry, looked up): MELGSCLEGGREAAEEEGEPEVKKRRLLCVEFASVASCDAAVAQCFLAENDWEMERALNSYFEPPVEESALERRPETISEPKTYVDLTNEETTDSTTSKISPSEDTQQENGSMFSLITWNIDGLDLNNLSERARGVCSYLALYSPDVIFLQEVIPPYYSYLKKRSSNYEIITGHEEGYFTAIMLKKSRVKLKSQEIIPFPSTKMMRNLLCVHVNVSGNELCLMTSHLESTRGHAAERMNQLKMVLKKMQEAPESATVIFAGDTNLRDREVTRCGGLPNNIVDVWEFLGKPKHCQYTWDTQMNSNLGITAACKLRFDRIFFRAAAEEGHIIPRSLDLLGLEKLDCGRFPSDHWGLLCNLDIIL
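Test system: human TDP2 enzyme; Input: 120 nM TDP2 per well; Buffer or medium: Mg2+-containing Tris-HCl buffer, pH 7.5; Reagent: 5 mM T5PNP; Dosing: 12.8 µM single point, 1% DMSO; Incubation: reaction 2 h, 37 °C; Detection: p-Nitrophenol epi absorbance; Read-out: % inhibition relative to enzyme-containing and enzyme-free wells; Replicates: single well per compound.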
LEDGF integ inh = blocks HIV-1 LEDGF/p75-dependent DNA integration; TR-FRET IN-LEDGF/p75 DNA integration, Eu/Cy5; inhibition, % at 3.7 µM; actives 0.64% (n = 370,000); AID 743269;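 active means inhibition above the screen-wide mean plus 3 SD, cut at about 13% in these data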;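 further: signal is the Cy5 over europium emission ratio at 671 and 618 nm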
MBD2 inh = inhibitors of human MBD2 binding to methylated oligonucleotide | AID 686964 | actives 0.31% (n = 370,000) | inhibition, % at 4.4 µM | TR-FRET | Q9UBB5; in the data active means inhibition above about 13%
UHRF1 DNA bind = inhibits human UHRF1 binding to methylated oligonucleotide, MBD2 counter-screen; shares compounds with MBD2 inh; TR-FRET; inhibition, % at 4.4 µM; actives 25% (n = 1,000);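 further: UHRF1 SRA domain binding a labeled hemimethylated CpG hairpin DNA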
MBD2 DBD conf = confirmation of human MBD2-DBD methylated oligonucleotide binding inhibitors; shares compounds with MBD2 inh; TR-FRET MBD2-DBD binding to methylated oligonucleotide; inhibition, % at 4.4 µM; actives 26% (n = 1,000); AID 720531; in the data active means inhibition above about 14%
Each line names hits and unclear results; the compound was inactive in the other large screens (follow-up assays come after a bar, where shown). The list is not random: actives were taken first. Their share in the collection is about 1.9%. Unless noted, no stated cut-off is given here; in the data, active means inhibition above about 21%; inactive means the rest.

CCNC(=O)Nc1ccc2c(c1)C(=O)N(C)[C@H]1CC[C@@H](CC(=O)OC)O[C@H]1CO2	none (no result: Rin1 Abl inh)
C[C@H]1[C@@H](NC(=O)C#Cc2ccccc2)CC[C@@]23CCCN2C(=O)CCC[C@@H]13	none (no result: Rin1 Abl inh)
CC(=O)Nc1sc2c(c1-c1nc3ccccc3s1)CCN(C(C)C)CC2	MBD2 inh 21.8 (no result: Rin1 Abl inh) | UHRF1 DNA bind inactive | MBD2 DBD conf 26.5
FC(F)(F)c1ccccc1Cc1c(-c2ccco2)nc2c3ccccc3ccn12	MBD2 inh 13.4 (no result: Rin1 Abl inh) | UHRF1 DNA bind inactive | MBD2 DBD conf inactive
CCCCOCCCNS(=O)(=O)Cc1ccccc1	MBD2 inh 19.6 | UHRF1 DNA bind inactive | MBD2 DBD conf inactive
CCOc1ccccc1N1CCN(Cc2cccc(OC)c2O)CC1	none
COc1ccc2nc3cc(Cl)ccc3c(Nc3cc(CN4CCCC4)c(O)c(CN4CCCC4)c3)c2n1	UHRF1 binding 72.1, MBD2 inh 55.1 | UHRF1 DNA bind 85.9 | MBD2 DBD conf 88.1
CCOc1cc(N2CCOCC2)c(OCC)cc1NC(=O)COC(=O)c1cc(C)oc1C	MBD2 inh 15.4 | UHRF1 DNA bind inactive | MBD2 DBD conf inactive
COc1ccccc1CCNC(=O)CSc1nc(=O)[nH]c2c1CCC2	MBD2 inh 23.1 | UHRF1 DNA bind inactive | MBD2 DBD conf inactive
O=C(Nc1ccc(F)c(C(F)(F)F)c1)Nc1nnc(-c2ccncc2)s1	MBD2 inh 14.7 (no result: Rin1 Abl inh) | UHRF1 DNA bind inactive | MBD2 DBD conf inactive
Cc1ccc(Br)cc1S(=O)(=O)Nc1cccnc1	UHRF1 binding 35.9, MBD2 inh 18.5 | UHRF1 DNA bind inactive | MBD2 DBD conf inactive
CN1CCC(N[C@@H](Cc2c[nH]c3ccccc23)C(=O)NCCCc2ccccc2)(C(=O)NCCc2c[nH]c3ccccc23)CC1	none (no result: Rin1 Abl inh)
O=C(NCc1ccccc1Cl)C1CCN(S(=O)(=O)N2CCCCC2)CC1	UHRF1 binding 24.8, MBD2 inh 19.6 | UHRF1 DNA bind inactive | MBD2 DBD conf inactive
OCCCNc1c2ccccc2nc2ccccc12	UHRF1 binding 27.8, MBD2 inh 30.6 | UHRF1 DNA bind 32.9 | MBD2 DBD conf 33.9
N#CCC(=O)Nc1ccc(C(=O)OCC(=O)c2ccc3c(c2)NC(=O)CO3)cc1	MBD2 inh 14.0 | UHRF1 DNA bind inactive | MBD2 DBD conf 13.3
O=[N+]([O-])c1cc2c(cc1C=Nc1ccccc1)OCO2	none (no result: UHRF1 binding, TDP2 absorb, LEDGF integ inh, MBD2 inh)
C#CCN1C(=O)[C@]2(NCCc3c2[nH]c2ccc(OC)cc32)c2ccccc21	none (no result: Rin1 Abl inh)
CC1Cc2ccccc2N1C(=O)c1ccc2snnc2c1 (configuration not stated)	none
Cc1ccc(-n2nc3c(N4CCC(C(=O)NCCc5ccco5)CC4)nnc(C)c3c2C)cc1	MBD2 inh 15.9 | UHRF1 DNA bind inactive | MBD2 DBD conf inactive
CCN(CC(=O)NC(C)(C)C)Cc1nc2c(Br)cc(Br)cc2c(=O)[nH]1	MBD2 inh 41.1 | UHRF1 DNA bind inactive | MBD2 DBD conf inactive
NC(=O)c1nsc(C(=O)N(c2ccccc2)C(C(=O)NCC2CCCO2)c2ccc(F)cc2)c1N (configuration not stated)	none
C/C(=N\NC(=O)C1CCCN(S(=O)(=O)c2ccccc2)C1)c1ccccn1 (configuration not stated)	MBD2 inh 15.9 | UHRF1 DNA bind inactive | MBD2 DBD conf inactive
O=C(NCc1ccc2c(c1)OCO2)C1CCC(CNS(=O)(=O)c2ccc(Cl)cc2)CC1 (configuration not stated)	MBD2 inh 20.3 | UHRF1 DNA bind inactive | MBD2 DBD conf inactive
COc1cc(/C=C2\SC(=S)N(N3CCOCC3)C2=O)ccc1O	none
CCCC(=O)Nc1ccc(NC(=O)CCc2ccccc2)cn1	MBD2 inh 68.7 | UHRF1 DNA bind inactive | MBD2 DBD conf inactive
O=C1N2Cc3ccccc3C2CS(=O)(=O)N1C1CCCC1 (configuration not stated)	none (no result: Rin1 Abl inh)
O=C(CCCCCNC(=O)N1CCn2c1nc1ccccc12)NCc1ccc(F)cc1	none
COc1ccc(Cc2c[nH]c(=O)[nH]c2=O)cc1	UHRF1 binding 23.6, MBD2 inh 16.1 | UHRF1 DNA bind inactive | MBD2 DBD conf inactive
CN1[C@@H](Cc2ccccc2)COc2cccc(N3CCCC3)c2S1(=O)=O	none (no result: Rin1 Abl inh)
CC(=O)Nc1sc2c(c1-c1nc3ccccc3s1)CCCNC2	MBD2 inh 20.5 (no result: Rin1 Abl inh) | UHRF1 DNA bind inactive | MBD2 DBD conf 32.0
COc1cc(CN2CCN(Cc3ccc(SC)cc3)CC2)cc(OC)c1O	none
CCOc1cc(NC(=O)c2ccco2)c(OCC)cc1NC(=O)c1ccco1	none
COc1ccc2oc3cc(C)[n+]([O-])c(-c4ccc(Cl)cc4)c3c2c1	MBD2 inh 13.2 | UHRF1 DNA bind inactive | MBD2 DBD conf inactive
COCCCNC(=O)CSc1nnc(-c2ccncc2)n1-c1ccc(OC)cc1	none (no result: Rin1 Abl inh)
COc1cccc(NC(=O)Nc2nc3ncccn3c2-c2ccc(C)cc2)c1	none (no result: Rin1 Abl inh)
CC(C)(C)c1ccc(-c2nnc(SCC(=O)Nc3ccc(S(=O)(=O)Nc4nccs4)cc3)n2-c2ccc(Cl)cc2)cc1	none (no result: Rin1 Abl inh)
CC1CCCCN1C(=O)CNCc1ccc(F)cc1 (configuration not stated)	MBD2 inh 36.8 | UHRF1 DNA bind inactive | MBD2 DBD conf inactive
COC(=O)C[C@H]1C[C@H]2c3cc(NS(=O)(=O)c4ccc(OC)cc4)ccc3O[C@H]2[C@H](CO)O1	MBD2 inh 20.6 | UHRF1 DNA bind inactive | MBD2 DBD conf inactive
O=c1[nH]cnc2c1ncn2[C@H]1CC[C@@H](CO)O1	UHRF1 binding 22.7, MBD2 inh 38.0 | UHRF1 DNA bind inactive | MBD2 DBD conf inactive
COc1ccc(C(C(=O)NCc2ccccc2)N(C(=O)c2snc(C(N)=O)c2N)C2CCCC2)cc1 (configuration not stated)	none
Cc1ccc(-n2c(SCC(N)=O)nnc2-c2cccnc2)c(C)c1	none
O=C(CSc1nc2sc3c(c2c(=O)n1-c1ccc(Cl)cc1)CCCC3)c1ccccc1Cl	none (no result: Rin1 Abl inh)
COC(=O)C1CN(Cc2ccccc2)CCS(=O)(=O)N1Cc1cn(Cc2ccccc2Br)nn1 (configuration not stated)	none (no result: Rin1 Abl inh)
CCOc1ccc(NC(=O)c2cccc(-n3cccc3)c2)cc1S(=O)(=O)N1CCOCC1	UHRF1 binding 53.8, MBD2 inh 31.1 | UHRF1 DNA bind 77.0 | MBD2 DBD conf 67.7
CCN(CC)S(=O)(=O)c1ccc(S(=O)(=O)N2CCC(C(=O)NC3CCN(Cc4ccccc4)CC3)CC2)cc1	none (no result: UHRF1 binding, TDP2 absorb, LEDGF integ inh, MBD2 inh)
CC1(C(=O)NS(=O)(=O)c2ccc(Br)cc2)CCN1C(=O)CC1CCCCC1 (configuration not stated)	MBD2 inh 17.9 | UHRF1 DNA bind inactive | MBD2 DBD conf inactive

Bioassay records deposited in PubChem BioAssay by The Scripps Research Institute Molecular Screening Center.
